In brackets after ≈: the same amount, converted by molar mass. Activity calls are given as the source filed them. No cut-off for these calls is given here.
What was measured:
Type in all cases: functional
Staphylococcus aureus [1] = assay: microbe, parasite or virus in culture; conditions: ATCC 9144, 24 h, read-out: IZ
Bacillus cereus [2] = assay: Antimicrobial activity against Bacillus cereus ATCC 11778 at 100 ug/ml after 24 hrs by paper disk diffusion method; conditions: ATCC 11778, 24 h, read-out: IZ
Escherichia coli [3] = assay: microbe, parasite or virus in culture; conditions: ATCC 25922, 24 h, read-out: IZ
Klebsiella pneumoniae [4] = assay: microbe, parasite or virus in culture; conditions: ATCC 11298, 24 h, read-out: IZ
Staphylococcus aureus [5] = assay: microbe, parasite or virus in culture; conditions: ATCC 9144, 24 h
Bacillus cereus [6] = assay: microbe, parasite or virus in culture; conditions: ATCC 11778, 24 h
Escherichia coli [7] = assay: microbe, parasite or virus in culture; conditions: ATCC 25922, 24 h
Klebsiella pneumoniae [8] = assay: microbe, parasite or virus in culture; conditions: ATCC 11298, 24 h
[9] = system: Radical scavenging activity; assay: Antioxidant activity assessed as DPPH radical scavenging activity at 50 ug/ml
Method in brief: (§1)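 Each test sample was mixed with 1 ml DPPH in methanol, incubated at 37 °C for 30 min, and read spectrophotometrically at 517 nm with a blank reading. Scavenging % was expressed as the absorbance decrease at 517 nm relative to DPPH solution without test sample.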

[10] = system: Radical scavenging activity; assay: Antioxidant activity assessed as DPPH radical scavenging activity at 100 ug/ml
Method in brief: as §1

[11] = system: Radical scavenging activity; assay: Antioxidant activity assessed as DPPH radical scavenging activity at 200 ug/ml
Method in brief: as §1

[12] = system: Radical scavenging activity; assay: Antioxidant activity assessed as DPPH radical scavenging activity at 400 ug/ml
Method in brief: as §1

[13] = system: Radical scavenging activity; assay: Antioxidant activity assessed as DPPH radical scavenging activity
Method in brief: as §1

[14] = Antioxidant activity assessed as ABTS radical scavenging activity at 50 ug/ml
Method in brief: (§2)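 Test samples at 50, 100, 200 and 400 ug/ml were each mixed with 1 ml of freshly prepared ABTS radical cation solution, adjusted to absorbance 0.7–0.9 at 734 nm. Mixtures reacted 2 h in the dark, then absorbance was read at 734 nm against a blank. Scavenging % was taken as the absorbance decrease relative to ABTS solution without test sample.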

[15] = Antioxidant activity assessed as ABTS radical scavenging activity at 100 ug/ml
Method in brief: as §2

[16] = Antioxidant activity assessed as ABTS radical scavenging activity at 200 ug/ml
Method in brief: as §2

[17] = Antioxidant activity assessed as ABTS radical scavenging activity at 400 ug/ml
Method in brief: as §2

[18] = Antioxidant activity assessed as ABTS radical scavenging activity
Method in brief: as §2

MCF7 = assay: Cytotoxicity against human MCF7 cells after 24 hrs by MTT assay; conditions: MCF7, 24 h
Method in brief: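 Exponentially growing cells plated at 10⁴ cells/well and allowed to attach, then exposed to test compounds or doxorubicin (dissolved in 0.1% DMSO, diluted in medium; range 1–100) for 24 h; controls received medium with 0.1% DMSO. MTT (1 mg/ml) added for 4 h at 37 °C, formazan dissolved in DMSO, absorbance read at 540 nm; % cytotoxicity calculated from blank-corrected absorbances versus control.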

MIC (Staphylococcus aureus [5])	MIC (Bacillus cereus [6])	MIC (Escherichia coli [7])	MIC (Klebsiella pneumoniae [8])	Compound	zone of inhibition at 100 µg/mL (Staphylococcus aureus [1])	zone of inhibition at 100 µg/mL (Bacillus cereus [2])	zone of inhibition at 100 µg/mL (Escherichia coli [3])	zone of inhibition at 100 µg/mL (Klebsiella pneumoniae [4])	Activity [9]	Activity [10]	Activity [11]	Activity [12]	Activity [13]	Activity [14]	Activity [15]	Activity [16]	Activity [17]	Activity [18]	Activity ([9]; at 50 µg/mL)	Activity ([10]; at 100 µg/mL)	other results
24 µg/mL (≈ 62.6 µM)	35.4 µg/mL (≈ 92.3 µM)	27.5 µg/mL (≈ 71.7 µM)	25.5 µg/mL (≈ 66.5 µM)	N#CC1=C(N)OC(c2c[nH]c3ccccc23)=C(C#N)C1c1cccc([N+](=O)[O-])c1 (stereo not drawn)	19 mm	13 mm	16 mm	15 mm	inactive	inactive	inactive	inactive	inactive	inactive	inactive	inactive	inactive	inactive	–	–	–
15.4 µg/mL (≈ 41.8 µM)	24.5 µg/mL (≈ 66.5 µM)	23.4 µg/mL (≈ 63.5 µM)	19.6 µg/mL (≈ 53.2 µM)	COc1ccc(C2C(C#N)=C(N)OC(c3c[nH]c4ccccc34)=C2C#N)cc1 (stereo not drawn)	21 mm	16 mm	18 mm	19 mm	–	–	–	–	–	–	–	–	–	–	53.6%	56.9%	Activity ([11]; at 200 µg/mL): 59.9%; Activity ([12]; at 400 µg/mL): 60.2%; IC50 [13]: < 50 µg/mL; Activity ([14]; at 50 µg/mL): 12.4%; Activity ([15]; at 100 µg/mL): 20%; Activity ([16]; at 200 µg/mL): 26.4%; Activity ([17]; at 400 µg/mL): 28.7%; IC50 [18]: 858.69 µg/mL (≈ 2330 µM)
27.5 µg/mL (≈ 65.9 µM)	24 µg/mL (≈ 57.5 µM)	30.2 µg/mL (≈ 72.4 µM)	26.3 µg/mL (≈ 63 µM)	N#CC1=C(N)OC(c2c[nH]c3ccccc23)=C(C#N)C1c1cccc(Br)c1 (stereo not drawn)	16 mm	14 mm	14 mm	14 mm	inactive	inactive	inactive	inactive	inactive	inactive	inactive	inactive	inactive	inactive	–	–	–
12.4 µg/mL (≈ 33.3 µM)	16.4 µg/mL (≈ 44 µM)	16.5 µg/mL (≈ 44.3 µM)	16.1 µg/mL (≈ 43.2 µM)	N#CC1=C(N)OC(c2c[nH]c3ccccc23)=C(C#N)C1c1ccccc1Cl (stereo not drawn)	24 mm	17 mm	21 mm	20 mm	–	–	–	–	–	–	–	–	–	–	27.9%	34%	Activity ([11]; at 200 µg/mL): 39.6%; Activity ([12]; at 400 µg/mL): 45.7%; IC50 [13]: 467.49 µg/mL (≈ 1250 µM); Activity ([14]; at 50 µg/mL): 8.5%; Activity ([15]; at 100 µg/mL): 10.4%; Activity ([16]; at 200 µg/mL): 14.5%; Activity ([17]; at 400 µg/mL): 21.4%; IC50 [18]: > 1000 µg/mL
21 µg/mL (≈ 44 µM)	24.5 µg/mL (≈ 51.3 µM)	29.5 µg/mL (≈ 61.8 µM)	33.4 µg/mL (≈ 70 µM)	COc1cc(Br)c(C2C(C#N)=C(N)OC(c3c[nH]c4ccccc34)=C2C#N)cc1OC (stereo not drawn)	20 mm	14 mm	16 mm	19 mm	–	–	–	–	–	–	–	–	–	–	51.7%	53.8%	Activity ([11]; at 200 µg/mL): 57.3%; Activity ([12]; at 400 µg/mL): 64.4%; IC50 [13]: < 50 µg/mL; Activity ([14]; at 50 µg/mL): 18.5%; Activity ([15]; at 100 µg/mL): 20.5%; Activity ([16]; at 200 µg/mL): 24.2%; Activity ([17]; at 400 µg/mL): 26.7%; IC50 [18]: 880.3 µg/mL (≈ 1840 µM)

Compound	MIC (Staphylococcus aureus [5])	MIC (Bacillus cereus [6])	MIC (Escherichia coli [7])	MIC (Klebsiella pneumoniae [8])	zone of inhibition at 100 µg/mL (Staphylococcus aureus [1])	zone of inhibition at 100 µg/mL (Bacillus cereus [2])	zone of inhibition at 100 µg/mL (Escherichia coli [3])	zone of inhibition at 100 µg/mL (Klebsiella pneumoniae [4])	Activity [9]	Activity [10]	Activity [11]	Activity [12]	Activity [13]	Activity [14]	Activity [15]	Activity [16]	Activity [17]	Activity [18]	Activity ([9]; at 50 µg/mL)	Activity ([10]; at 100 µg/mL)	other results
O=C(O)c1cn(C2CC2)c2cc(N3CCNCC3)c(F)cc2c1=O [CIPROFLOXACIN]	0.2 µg/mL (≈ 0.604 µM)	0.3 µg/mL (≈ 0.905 µM)	–	0.1 µg/mL (≈ 0.302 µM)	26 mm	25 mm	27 mm	26 mm	–	–	–	–	–	–	–	–	–	–	–	–	–
N#CC1=C(N)OC(c2c[nH]c3ccccc23)=C(C#N)C1c1ccc2ccccc2c1 (stereo not drawn)	32.4 µg/mL (≈ 83.4 µM)	23.3 µg/mL (≈ 60 µM)	29.4 µg/mL (≈ 75.7 µM)	30.5 µg/mL (≈ 78.5 µM)	14 mm	15 mm	16 mm	15 mm	inactive	inactive	inactive	inactive	inactive	inactive	inactive	inactive	inactive	inactive	–	–	GI50 (MCF7): 15.5 µM; LC50 (concentration killing 50% of cells) (MCF7): 91.5 µM; TGI (MCF7): 46.6 µM

From ChEMBL document CHEMBL1221298, “InCl3 mediated one-pot multicomponent synthesis, anti-microbial, antioxidant and anticancer evaluation of 3-pyranyl indole derivatives” (Bioorg Med Chem Lett, 2010)
